# High-throughput results (PubChem)
# HSF1 activator = increases HSF-1 driven luciferase reporter signal | NIH3T3-HGL HSF-1 luciferase reporter, MG132, 8 h; 100% = twice DMSO control signal | activation, % at 9 µM | 1.7% of 300,000 active | AID 504408;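 active = mean replicate activation of at least 50% with a set share of replicates each reaching 50%; inconclusive = only one of those two conditions met; inactive = mean below 50% and too few replicates reaching it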;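 also: 0% = median of the neutral control wells and 100% = twice that signal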
# HSF1 inh = HSF1 inhibition; activity change, negative = inhibition, % at 7.5 µM (by protocol); NIH3T3-HGL HSE-luciferase, MG132-induced, luminescence 8 h; active compounds read low; 0.77% of 300,000 active;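 active = more than half of replicate wells show activity change below -50%, luminescence cut by over half; inconclusive = some wells, but at most half, below -50%; inactive = no replicate well below -50%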;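 also: luciferase reports HSF-1 transcriptional activity via heat shock element; 0% = median of DMSO wells and -100% = zero luminescence signal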
# T cruzi inh = T. cruzi replication inhibition | T. cruzi beta-gal in NIH3T3, luminescence, 90 h | 1.4% of 300,000 active | inhibition, % (concentration not given with the values);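 active = mean inhibition across valid replicates above about 55%, limit read from the data; inconclusive = mean below that limit but half or more replicates reach it; inactive = mean below it, under half of replicates reach it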;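 also: signal also drops with host cell toxicity which is not excluded here; 0% = plate median of DMSO wells and 100% = zero luminescence signal; higher percent means less beta-gal luminescence so fewer parasites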
#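 assay system = mouse NIH/3T3 fibroblasts infected with β-gal-expressing T. cruzi Tulahuen C4 | input = 5,000 NIH/3T3 host cells per well | buffer or medium = DMEM plus 2% FBS | timing = 3 h host attachment, then at least 90 h co-culture | measured by = GalScreen luminescence, 60 min | evaluation = luminescence reflecting intracellular parasite burden, expressed as percent inhibition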
# Calb FLC = affects C. albicans growth with fluconazole; growth inhibition, % (test concentration not listed); 0.57% of 300,000 active; C. albicans CaCi-2 + fluconazole, Alamar Blue growth, 48 h;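 active = growth inhibition above about 58% in most replicates, limit read from the data, passing the limit was not always enough; inconclusive = exactly half the replicates above a set limit; inactive = most replicates below a set limit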;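 also: all wells also contain fluconazole at 8 µg/ml as a sub-toxic cotreatment; 0% = median of DMSO wells and 100% = median of geldanamycin control wells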
# HIF activator = HIF pathway transcriptional activation; AID 1910; activation, % at 7.5 µM (by protocol); 0.32% of 300,000 active; U2OS HRE-luciferase reporter, luminescence; normalized: DMSO 0%, desferrioxamine 100%;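 active = mean activation of at least 10% of the iron chelator positive control signal, with at least half of replicates also reaching 10%; inconclusive = mean and replicate majority disagree about reaching 10%; inactive = mean and most replicates under 10%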
# Numbers without * were called inactive; u = inconclusive; x = no result shown. An excerpt weighted towards active compounds, which were near 4.4% of everything screened.
SMILES,HSF1 activator,HSF1 inh,T cruzi inh,Calb FLC,HIF activator
CC(C)(C)c1cc(CCC(=O)NNC(=S)NC(=O)c2ccccc2)cc(C(C)(C)C)c1O,20,14,59*,71,0
Cc1ccc(S(=O)(=O)/N=C2\C=C(Nc3cccc(C(=O)O)c3)C(=O)c3ccccc32)cc1,40,26,7,18,2
Cc1sc2ncnc(N3CCC(C(=O)Nc4nc(-c5cccs5)cs4)CC3)c2c1C,-55,-54*,64*,-6,0
COc1ccc(-c2nnc(SC(C)C(=O)Nc3cccc(Cl)c3)o2)cc1 (stereo unspecified),109*,56,14,-1,4
COc1ccc(-c2nnc(SC(C)C(=O)NNC(=O)c3ccc(C)cc3)o2)cc1 (stereo unspecified),-2,-4,-1,-17,0
CC(C)C[C@H](NC(=O)c1[nH]cnc1C(=O)Nc1ccccc1)C(=O)OC(C)(C)C,11,10,23,22,-4
COc1ccc(/C=c2\s/c(=C\C(=O)C(C)(C)C)[nH]c2=O)cc1O,64*,45,7,-4,0
c1ccc(N2CCN(c3cnc4ccccc4n3)CC2)cc1,75*,34,3,2,2
CC(C)Oc1cccc(C(=O)C2CCCN(Cc3ccc(Oc4ncccn4)cc3)C2)c1 (stereo unspecified),31,5,66*,-10,-1
COc1ccc(C)cc1NC(=O)CSc1nnc(COc2ccc(C)cc2)n1Cc1ccco1,-2,-5,22,6,-1
Cc1ccc(F)cc1NC(=O)CCNC(=O)c1ccc([N+](=O)[O-])cc1,-75,-68*,-2,-20,0
CSC(=S)NCc1cccnc1,6,-4,-9,88*,0
C[C@H](NC(=O)c1ccco1)C(=O)Nc1cccc([N+](=O)[O-])c1,1,-4,-11,-8,-1
CCOC(=O)c1ccc2ncc(-c3ccccc3)nc2c1,62*,33,-11,12,3
Cc1oncc1C(=O)Nc1cccc2ccccc12,4,7,-6,4,-20
COCCSc1ccccc1C(=O)N1CCc2ccccc21,7,3,6,1,-3
Cc1ccc(C2CCN(C(=S)NC(C)(C)C)C2)cc1 (stereo unspecified),-75,-66*,-10,4,1
O=C(C[n+]1ccn(CCCNP2(=O)C=C(c3ccccc3)OC(c3ccccc3)=C2)c1)c1cccs1,18,1,16,50,101*
CN1CC(C(=O)Nc2ccc(F)c(Cl)c2)CC1=O (stereo unspecified),-2,-3,1,2,1
CCN(CC)C(=O)CSc1nc(C)cc(C)c1C#N,8,-5,-2,-5,1
COCc1c(Br)c(C)nc(OCC(=O)N/N=C/c2cc(C)n(-c3ccc([N+](=O)[O-])cc3)c2C)c1C#N,x,x,63*,u,0
CC(=O)N1c2ccc(S(=O)(=O)N(C)Cc3ccccc3)cc2CC1C (stereo unspecified),16,1,1,-20,0
CCOC(=O)c1c(NC(=O)CSc2ncccn2)sc2c1CCN(Cc1ccccc1)C2,38,12,56*,6,0
Cn1c(CNC(=O)c2ccccc2F)nnc1SCc1nc2ccccc2c(=O)[nH]1,7,-1,-16,4,0
CC(=O)N1N=C(c2ccc(C)cc2)CC1c1ccc2c(c1)OCO2 (stereo unspecified),43,27,0,-4,6
SMILES,HSF1 activator,HSF1 inh,T cruzi inh,Calb FLC,HIF activator
CCOC(=O)c1c(CSc2ccccc2)n(C)c2ccc(O)c(CN3CCOCC3)c12,70*,70,15,2,-1
CCC(=O)N1c2ccc(S(=O)(=O)CCC(=O)N3CCn4c3nc3ccccc34)cc2CC1C (stereo unspecified),-17,1,13,81*,1
Cc1[nH]c2c(C)cccc2c1CCNC(=O)c1ccc2c(c1[N+](=O)[O-])C(=O)c1ccccc1C2=O,53*,23,21,5,0
Cc1ccc(OCc2ccc(C(=O)Nc3nc4ccccc4n3Cc3ccccc3)o2)c([N+](=O)[O-])c1,10,2,43,12,-28
Cc1cc(C)c(S(=O)(=O)c2cccc(Cl)c2)c(Cl)n1,-8,-7,-1,-3,0
Cc1ccc2oc(C(Cl)(Cl)Cl)cc(=O)c2c1,52*,45,4,35,-1
CC(C)N1CCc2c(sc(NC(=O)c3ccc([N+](=O)[O-])o3)c2C(N)=O)C1,110*,64,20,-1,-2
CCn1cc(S(=O)(=O)c2ccc(C)cc2)c(=O)c2cc(OC)ccc21,5,-10,35,11,0
COc1cc(SC)ccc1C(=O)Nc1cccc(C2OCCCO2)c1,-1,0,5,10,0
CC(=O)Nc1ccc(/C(C)=N/Nc2nc(Nc3ccccc3)nc(N3CCOCC3)n2)cc1,2,7,67*,6,1
c1ccc(C(c2ccccc2)c2noc(CN3CCC(c4ccncc4)CC3)n2)cc1,-7,5,61*,-1,0
COc1ccc(NC(=O)c2ccc3c(=O)n(-c4ccc(OC)cc4OC)c(=S)[nH]c3c2)c(OC)c1,-1,-3,9,18,0
CN1CCN(C(c2ccc(C(F)(F)F)cc2)c2ccc3cccnc3c2O)CC1 (stereo unspecified),36,3,71*,97*,5
CCN(CC)c1ccc(/C=N/NC(=O)c2ccoc2C)c(O)c1,-9,8,57*,-2,64*
CC(NC(=O)CCCN1C(=O)c2ccccc2C1=O)c1ccc2c(c1)CCCC2 (stereo unspecified),203*,118,12,3,0
CC(C)Oc1ccccc1/C=N/NC(=O)c1ccc(F)cc1,26,6,-9,-13,-41
CC(=O)n1cc([C@H]2C=C(C(=O)N3CCN(Cc4ccccc4)CC3)O[C@@H](OCc3ccc(CO)cc3)C2)c2ccccc21,35,11,68*,-1,-1
CCCn1cc(CN2CCCC(C(=O)c3cccc(OC(C)C)c3)C2)c(C)n1 (stereo unspecified),-10,7,u,-12,0
Cn1nc(C(=O)N2CCCCC2)c2c1-c1ccccc1S(=O)(=O)C2,-16,-7,-6,-4,0
CC/C(=N/NC(=O)c1ccccc1O)c1c(C)[nH]n(-c2ccccc2)c1=O,14,1,-11,101*,0
COC(=O)c1sccc1NC(=O)Nc1ccccc1Cl,x,x,x,20,x
O=C(/C=C/c1ccco1)NCCCN1CCOCC1,17,0,6,-10,-1
COc1cccc2cc(C(=O)NCc3ccc(Cl)cc3)c(=O)oc12,11,-6,-9,-1,0
CN1C(=O)C2(c3ccccc31)N(C)CC(c1ccccn1)C21SC(=S)N(Cc2ccco2)C1=O (stereo unspecified),85*,34,7,11,0
O=C1CN(C(=O)COC(=O)CNS(=O)(=O)/C=C/c2ccccc2)c2ccccc2N1,12,1,8,46,0
